# Experimental data as given in PMC8451875 (British Journal of Clinical Pharmacology, 2021).
# Experiments:
# [1] = Phase I 2-way drug interaction study, safety and tolerability; type: in vivo, healthy adults; conditions: for overall drug interaction, tolerability and safety finding: administered alone or in combination, healthy adults
# Method in brief: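 Open-label, fixed-sequence study in healthy men and women aged 18–55 years with BMI 18.5–31.0 kg/m2. Each drug was given alone and in combination, with a moderate-fat meal 30 min before dosing. Adverse events were monitored along with clinical laboratory values, vital signs, electrocardiography and physical examination, and summarised descriptively.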
# [2] = Phase I 2-way drug interaction study, steady-state plasma pharmacokinetics; type: in vivo, healthy adults
# Method in brief: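 After an overnight fast of ≥8 h and a moderate-fat meal 30 min before dosing, each drug was given once daily in fixed sequence. Plasma was sampled predose daily, then postdose on the final dosing day at 1–24 h, extended to 72 h or 96 h. Noncompartmental ln-transformed AUC0-t, Cmax and Ct were fitted by linear mixed model (period fixed, participant random) for GMR and 90% CI. t1/2 was descriptive.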
# [3] = healthy participants administered GSK3640254; cited from earlier work
# HIV‐1 subtypes = conditions: no cross-resistance to currently approved antiretroviral treatments; cited from earlier work
# [4] = dolutegravir 50 mg + GSK3640254 200 mg QD, after Day 7 dose, n = 16
"dolutegravir Tmax (median [min, max]) ([2]; dolutegravir 50 mg + GSK3640254 200 mg QD, Day 7, n = 16)","dolutegravir t1/2, geometric mean (SD Ln) [2, 4]","dolutegravir Cmax, geometric mean (SD Ln) ([2]; dolutegravir 50 mg QD alone, Day 5, steady state, moderate-fat meal, plasma, n = 16)","dolutegravir t1/2, geometric mean (SD Ln) ([2]; dolutegravir 50 mg QD alone, after Day 5 dose, n = 16)","concentration at 24 h ([2]; human, plasma, 50 mg)",SMILES,"overall drug interaction, tolerability and safety finding [1]",contact dermatitis at the electrocardiographic electrode site ([1]; 16 participants per treatment),most commonly reported adverse event [3],inhibition across HIV‐1 subtypes (HIV‐1 subtypes),"GSK3640254 t1/2, geometric mean (SD Ln) [2, 4]","AUC ([2]; human, plasma, 200 mg)","Cmax ([2]; human, plasma, 200 mg)","Tmax ([2]; human, plasma, 200 mg)","concentration at 24 h ([2]; human, plasma, 200 mg)"
"3.0 (1.0, 4.5) h",14.69 (1.13) h,4.96 (1.18) μg/mL,14.49 (1.13) h,1370 ng/mL,"C[C@@H]1CCO[C@H]2Cn3cc(C(=O)NCc4ccc(F)cc4F)c(=O)c(O)c3C(=O)N12 [dolutegravir, reference compound]",not associated with drug–drug interactions or major tolerability or safety findings,–,–,–,–,–,–,–,–
–,–,–,–,–,C=C(C)[C@@H]1CC[C@]2(NCCN3CCS(=O)(=O)CC3)CC[C@]3(C)[C@H](CC[C@@H]4[C@@]5(C)CC=C(C6=CC[C@@](CF)(C(=O)O)CC6)C(C)(C)[C@@H]5CC[C@]43C)[C@@H]12 [GSK3640254],not associated with drug–drug interactions or major tolerability or safety findings,1 event,headaches,demonstrated inhibition,23.42 (1.16) h,26700 ng·h/mL,1680 ng/mL,5 h,860 ng/mL
